Experimental data pooled from the literature.
Protocols differ between the studies behind these lines.
Target: Macrophage-stimulating protein receptor (MST1R, Homo sapiens, UniProt Q04912)

Cc1ccc(Nc2nccc(N(C)c3ccc4c(C)n(C)nc4c3)n2)cc1S(N)(=O)=O — inhibition (cell-free assay; 0.3 µM): -3%
O=C(NS(=O)(=O)c1ccc(NCC2CCOCC2)c([N+](=O)[O-])c1)c1ccc(N2CCN(Cc3ccc(C(F)(F)F)cc3-c3ccc(Cl)cc3)CC2)cc1Oc1cnc2[nH]ccc2c1 — remaining binding (cell-free assay; competition with immobilised ligand; 1 µM): 96%
CCCOc1ccc(OC)c(F)c1C(=O)c1ccc(C(=O)N[C@@H]2CNC[C@H]2NC(=O)c2ccc3[nH]ncc3c2)cc1 — remaining activity (enzyme activity; inhibitor; 10 µM): 64%
Cc1cnc(NC2CCOCC2)nc1-n1cnc(C(=O)NC(CN)c2cc(F)cc(Cl)c2)c1 (stereo not shown) — remaining activity (enzyme activity; inhibitor; radiometric; 1 µM): 107%
CCN(CC)CCNC(=O)c1c(C)[nH]c(/C=C2\C(=O)Nc3ccc(F)cc32)c1C — remaining activity (enzyme activity; inhibitor; 1 µM): 138%
COc1cc2c(Nc3ccc(Br)cc3F)ncnc2cc1OCC1CCN(C)CC1 — remaining signal (cell-free assay; 0.5 µM): 93.6%
CNC(=O)c1cc(Oc2ccc(NC(=O)Nc3ccc(Cl)c(C(F)(F)F)c3)cc2)ccn1 — inhibition (cell-free assay; 10 µM): -5%
O=C1NC(=O)c2cc(Nc3ccc(F)cc3)c(Nc3ccc(F)cc3)cc21 — remaining signal (cell-free assay; 0.5 µM): 100%
CC1=C(C#N)[C@@H](c2ccc3[nH]nc(C)c3c2)C(C#N)=C(c2ccc(Cl)cc2)N1 — remaining binding (cell-free assay; competition with immobilised ligand; 1 µM): 70.2%
O=C(Nc1cnn(-c2csc(C(=O)NC3COC3)c2)c1)Nc1c(F)cccc1Cl — remaining activity (enzyme activity; inhibitor; 5 µM): 100%
c1ccc(CNc2nc(N3CCOc4ccccc43)nc3c2CCCC3)cc1 — inhibition (target engagement in cells; inhibitor; chemoproteomics; 20 mM): -10.5%
CCCCN(CCCC)C(=O)CN1C[C@@H](c2cc(OC)c3c(c2)OCO3)[C@H](C(=O)O)[C@H]1CC(C)(C)CCC — remaining binding (cell-free assay; competition with immobilised ligand; 1 µM): 100%
CCCS(=O)(=O)Nc1ccc(F)c(C(=O)c2c[nH]c3ncc(-c4ccc(Cl)cc4)cc23)c1F — inhibition (enzyme activity; inhibitor; 1 µM): < 10%
CCc1ccccc1C(=O)Nc1n[nH]c2c(C)c(F)c(C3C(C#N)=C(C)N(C)C(C)=C3C#N)cc12 — remaining binding (cell-free assay; competition with immobilised ligand; 1 µM): 100%
Clc1ccc(Nc2nnc(Cc3ccncc3)c3ccccc23)cc1 — remaining signal (cell-free assay; 0.5 µM): 91.6%
COc1cc2ncnc(Nc3ccc(Oc4ccccc4)c(C)c3C)c2cc1OC — inhibition (enzyme activity; inhibitor; 1 µM): -3%
CO[C@H]1CC[C@H](CNc2ccc(S(=O)(=O)NC(=O)c3ccc(N4CCN(CC5=C(c6ccc(Cl)cc6)CC(C)(C)CC5)CC4)cc3Oc3cnc4[nH]ccc4c3)cc2[N+](=O)[O-])CC1 — remaining binding (cell-free assay; competition with immobilised ligand; 1 µM): 92%
CCN(CC)CCNC(=O)c1c(C)[nH]c(/C=C2\C(=O)Nc3ccc(F)cc32)c1C — inhibition (cell-free assay; 0.3 µM): -3%
CC(C)(C)c1nc(-c2cccc(NS(=O)(=O)c3c(F)cccc3F)c2F)c(-c2ccnc(N)n2)s1 — remaining activity (enzyme activity; inhibitor; radiometric; 1 µM): 104%
Nc1ncnc2occ(-c3ccc(NC(=O)Nc4cc(C(F)(F)F)ccc4F)cc3)c12 — remaining signal (cell-free assay; 20 µM): 7.4%
O=C(Nc1cnn(-c2csc(C(=O)NC3COC3)c2)c1)Nc1ccccc1Cl — remaining activity (enzyme activity; inhibitor; 5 µM): 108%
COc1cc(Cl)c(C(=O)N[C@@H](CN[C@H]2CC[C@@H](N)CC2)Cc2ccc(C#N)cc2)cc1-c1ccc(CN[C@H](C)c2ccc(C)cc2)o1 — remaining activity (enzyme activity; inhibitor; 1 µM): 92%
Cc1noc([C@H]2C[C@@H](c3ccc(C(F)(F)F)cc3)CN(C(=O)N3CCS(=O)(=O)C3)C2)n1 — remaining binding (cell-free assay; competition with immobilised ligand; 1 µM): 100%
CC(C)(O)[C@H]1CC[C@H](Nc2ccc3ncc(-c4cccc(C(F)(F)F)c4)n3n2)CC1 — remaining activity (enzyme activity; inhibitor; 1 µM): 101%
O=C(NCc1ncc(C(F)(F)F)cc1Cl)c1ccc2c(c1)C1(CCS(=O)(=O)CC1)[C@H](C1CC1)N2S(=O)(=O)c1ccc(F)cc1 — remaining binding (cell-free assay; competition with immobilised ligand; 1 µM): 99%
CNC(=O)c1cc2c(Oc3ccc(NC(=O)C4(C(=O)Nc5ccc(F)cc5)CC4)cc3)ccnc2cc1OC — inhibition (enzyme activity; inhibitor; radiometric; 1 µM): 90%
Cc1[nH]c(/C=C2\C(=O)Nc3ccc(F)cc32)c(C)c1C(=O)N[C@H]1CCN(C(=O)N(C)C)C1 — remaining activity (enzyme activity; inhibitor; 0.1 µM): 93%
CC(=O)c1c(NS(C)(=O)=O)c2cc(-c3ccc(Cl)cc3)c(-c3ccc(Cl)cc3Cl)nc2n(C)c1=O — remaining binding (cell-free assay; competition with immobilised ligand; 1 µM): 88%
